21 compounds from ChEMBL document CHEMBL5329172, “Chloroacetamide fragment library screening identifies new scaffolds for covalent inhibition of the TEAD·YAP1 interaction” (RSC Med Chem, 2023) can be followed below.

Test [1] is filed under the species Homo sapiens. Description: Inhibition of GST-tagged TEAD4 C367S mutant (unknown origin) expressed in Escherichia coli BL21 (DE3) cells/FAM-labelled YAP1 (60 to 99 residues)(unknown origin) protein-protein interaction preincubated for 24 hrs at 4 degree C with TEAD4 C367S mutant followed by fluorescent labelled YAP1 addition by fluorescence polarization assay. Put shortly: (§1)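 FP: 64 nM TEAD4, TEAD4C367S, TEAD2 or TEAD3, or 250 nM TEAD1, was preincubated with compound for 24 h at 4 °C in PBS with 0.01% Triton X-100. FAM-YAP1 60–99 peptide (disulfide-crosslinked) was then added at 16 nM final. Polarization was read at ex 485/em 535 nm. Percent inhibition was taken relative to no-compound and no-protein controls. The single-point primary screen used 50 μM.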
In general terms: Fluorescence polarisation rises when a labelled molecule tumbles more slowly, as on binding a larger partner.

The target of test [2] is T1, YAP1-TEAD4 (Homo sapiens) (UniProt P46937+Q15561). The test can be described thus: Inhibition of GST-tagged TEAD4 (217 to 434 residues) (unknown origin) expressed in Escherichia coli BL21 (DE3) cells/FAM-labelled YAP1 (60 to 99 residues)(unknown origin) protein-protein interaction assessed as maximum inhibition at 50 uM preincubated for 24 hrs at 4 degree C with TEAD4 followed by fluorescent labelled YAP1 addition by fluorescence polarization assay. Put shortly:
as §1

In a further test the target is YAP1-TEAD4 (Homo sapiens, UniProt Q15561). Description: Inhibition of GST-tagged TEAD4 (217 to 434 residues) (unknown origin) expressed in Escherichia coli BL21 (DE3) cells/FAM-labelled YAP1 (60 to 99 residues)(unknown origin) protein-protein interaction preincubated for 24 hrs at 4 degree C with TEAD4 followed by fluorescent labelled YAP1 addition by fluorescence polarization assay. The procedure, abridged:
as §1

The target in test [3] is T1, YAP1-TEAD4 (Homo sapiens). The test can be described thus: Covalent inhibition of GST-tagged TEAD4 (217 to 434 residues) (unknown origin) expressed in Escherichia coli BL21 (DE3) cells/FAM-labelled YAP1 (60 to 99 residues)(unknown origin) protein-protein interaction assessed as protein-compound adduct formation at 100 uM incubated for 24 hrs at 4 degree C followed by mass spectrometry analysis. Put shortly: (§2)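 Intact-protein MS: 2.5 μM protein (TEAD4 217–434 with GST cleaved, TEAD4C367S, TEAD1 209–426, TEAD2 217–447 or TEAD3 210–427) incubated with 100 μM compound in PBS for 24 h at 4 °C. Samples were centrifuged to remove precipitate, desalted on a C3 reverse-phase column with a water/acetonitrile 0.1% formic acid gradient, and masses were read by Q-TOF. Adduct peaks were reported as percent.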

The species entered for test [4] is Homo sapiens. The test can be described thus: Covalent inhibition of GST-tagged TEAD4 C367S mutant (unknown origin) expressed in Escherichia coli BL21 (DE3)/FAM-labelled YAP1 (60 to 99 residues)(unknown origin) protein-protein interaction assessed as protein-compound adduct formation at 100 uM incubated for 24 hrs at 4 degree C followed by mass spectrometry analysis. The procedure, abridged: as §2

For a further test, the system named is S2. The test can be described thus: Inhibition of uPAR (unknown origin) expressed in S2 cells/FAM-labelled alpha-helical peptide AE-147 (unknown origin) protein-protein interaction preincubated for 24 hrs at 4 degree C with uPAR followed by fluorescent labelled AE-147 addition by fluorescence polarization assay. The conditions noted are these: Homo sapiens. The procedure, abridged:
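Counter-screen FP: 250 nM uPAR lacking the GPI anchor (from S2 cells) was preincubated with compound for 24 h at 4 °C in PBS with 0.01% Triton X-100. AE-147-FAM peptide was then added at 100 nM final and polarization read at ex 485/em 535 nm.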

Test [5] addresses T1, YAP1-TEAD4 (Homo sapiens). The test can be described thus: Covalent inhibition of GST-tagged TEAD4 (217 to 434 residues) (unknown origin) expressed in Escherichia coli BL21 (DE3) cells/FAM-labelled YAP1 (60 to 99 residues)(unknown origin) protein-protein interaction assessed as second protein-compound adduct formation at 100 uM incubated for 24 hrs at 4 degree C followed by mass spectrometry analysis. The procedure, abridged: as §2

The target of test [6] is T1, YAP1-TEAD4 (Homo sapiens). Description: Covalent inhibition of GST-tagged TEAD4 (217 to 434 residues) (unknown origin) expressed in Escherichia coli BL21 (DE3) cells/FAM-labelled YAP1 (60 to 99 residues)(unknown origin) protein-protein interaction assessed as additional protein-compound adduct formation at 100 uM incubated for 24 hrs at 4 degree C followed by mass spectrometry analysis. Put shortly: as §2

For orientation: IC50 means the concentration that gives 50% inhibition. Low values mean greater potency, high ones weaker potency.

The source made the active and inactive calls. The rule behind the calls is not given here.

YAP1-TEAD4, sequence (P46937 whole entry, the tested form may be a part): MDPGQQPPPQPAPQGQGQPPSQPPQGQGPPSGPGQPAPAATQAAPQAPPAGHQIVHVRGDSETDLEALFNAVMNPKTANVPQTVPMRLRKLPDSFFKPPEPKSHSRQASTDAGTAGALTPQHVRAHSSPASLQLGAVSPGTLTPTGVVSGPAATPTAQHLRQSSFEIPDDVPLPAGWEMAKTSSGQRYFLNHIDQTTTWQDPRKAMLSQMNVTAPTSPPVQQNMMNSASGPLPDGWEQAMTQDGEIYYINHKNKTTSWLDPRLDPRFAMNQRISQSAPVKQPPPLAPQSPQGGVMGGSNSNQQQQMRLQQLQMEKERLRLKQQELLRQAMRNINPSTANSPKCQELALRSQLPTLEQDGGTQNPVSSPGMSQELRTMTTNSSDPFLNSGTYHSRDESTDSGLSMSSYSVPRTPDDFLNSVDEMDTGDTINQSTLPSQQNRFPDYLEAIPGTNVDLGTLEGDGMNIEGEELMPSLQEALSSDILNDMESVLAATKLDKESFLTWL
YAP1-TEAD4, sequence (Q15561 whole entry, the tested form may be a part): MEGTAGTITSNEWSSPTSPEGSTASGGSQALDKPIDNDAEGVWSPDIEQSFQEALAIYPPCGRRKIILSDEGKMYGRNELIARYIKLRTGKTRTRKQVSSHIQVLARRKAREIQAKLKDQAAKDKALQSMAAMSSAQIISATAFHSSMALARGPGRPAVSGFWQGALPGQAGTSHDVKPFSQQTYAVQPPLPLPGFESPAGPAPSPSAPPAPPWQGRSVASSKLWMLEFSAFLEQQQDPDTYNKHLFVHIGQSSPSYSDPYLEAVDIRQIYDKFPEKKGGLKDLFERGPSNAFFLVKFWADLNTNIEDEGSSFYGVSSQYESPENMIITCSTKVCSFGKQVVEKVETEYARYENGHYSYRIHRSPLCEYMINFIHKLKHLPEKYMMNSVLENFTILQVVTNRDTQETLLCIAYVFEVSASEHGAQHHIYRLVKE

On to `COc1ccc(C(C(=O)NC2CCCCCC2)N(Cc2cccs2)C(=O)CCl)cc1` (stereo not given), for which the inhibition entry in the test listed under Homo sapiens [1], in the test filed under Homo sapiens [4] and in the test on S2 was “inactive” in each case. For the same compound, the Imax in test [2] turned out to be 41%. Also, the IC50 against YAP1-TEAD4 was 4.8 µM. For the same compound, in test [3], the percent protein-compound adduct formation came to 32%.
`O=C(CCl)N1N=C(c2cccs2)CC1c1cccs1` (stereo not given): the inhibition result in the test filed under Homo sapiens [1], in the test filed under Homo sapiens [4] and in the test with S2 was “inactive” each time. Also, the Imax in test [2] was 46%. The IC50 against YAP1-TEAD4 was 4.7 µM. Further, in test [3], the percent protein-compound adduct formation was determined as 45%. The percent second protein-compound adduct in test [5] turned out to be 9%.
Consider `Cc1ccc(C2CC(c3cccs3)=NN2C(=O)CCl)cc1` (stereo not given), for which the inhibition entry in the test listed under Homo sapiens [1], in the test filed under Homo sapiens [4] and in the test with S2 was “inactive” throughout. The Imax in test [2] was 41%. Besides, the IC50 against YAP1-TEAD4 was determined as 3.8 µM. The percent protein-compound adduct formation in test [3] was found to be 27%.
As for `COc1ccc(C(C(=O)NC2CCCCCC2)N(Cc2ccc(C)cc2)C(=O)CCl)cc1` (stereo not given), the inhibition result in the test filed under Homo sapiens [1], in the test filed under Homo sapiens [4] and in the test with S2 was “inactive” throughout. Moreover, the Imax in test [2] turned out to be 36%. Also, at YAP1-TEAD4, half-maximal inhibition (IC50) was put at 4.4 µM. Besides, the percent protein-compound adduct formation in test [3] is 25%.
Consider `O=C(CCl)N1CCN(S(=O)(=O)/C=C/c2ccccc2)CC1`, for which the inhibition entry in the test listed under Homo sapiens [1] and in the test on S2 was “inactive” each time. For the same compound, the Imax in test [2] is 49%. Besides, half-maximal inhibition against YAP1-TEAD4 (IC50) required 4.9 µM. Moreover, the percent protein-compound adduct formation in test [3] stood at 73%.
Turning to `COc1ccc(CN(C(=O)CCl)C(C(=O)NC2CCCCCC2)c2ccc(OC)cc2)cc1` (stereo not given), the inhibition entry in the test filed under Homo sapiens [1], in the test filed under Homo sapiens [4] and with S2 was “inactive” each time. Further, the Imax in test [2] came out at 45%. This compound gave an IC50 on YAP1-TEAD4 of 5.5 µM. Moreover, the percent protein-compound adduct formation in test [3] was 37%.
With `Cc1ccc(S(=O)(=O)N2CCN(C(=O)CCl)CC2)cc1C`, the inhibition result in the test filed under Homo sapiens [1] and in the test with S2 was “inactive” in each case. Also, the Imax in test [2] amounted to 48%. Further, the IC50 on YAP1-TEAD4 worked out at 22.8 µM. Moreover, the percent protein-compound adduct formation in test [3] turned out to be 38%.
Regarding `O=C(CCl)N1N=C(c2ccc(Cl)cc2)CC1c1ccco1` (stereo not given), the inhibition result in the test listed under Homo sapiens [1], in the test filed under Homo sapiens [4] and in the test on S2 was “inactive” each time. Besides, the Imax in test [2] is 62%. The compound also showed an IC50 at YAP1-TEAD4 of 6 µM. The percent protein-compound adduct formation in test [3] came out at 64%. Further, the percent second protein-compound adduct in test [5] was 18%.
For `COc1ccc(N(C(=O)CCl)C(C(=O)NCCc2ccccc2)c2cccs2)cc1Cl` (stereo not given), the inhibition entry in the test listed under Homo sapiens [1], in the test listed under Homo sapiens [4] and with S2 was “inactive” throughout. For the same compound, the percent protein-compound adduct formation in test [6] stood at 15%; in test [3], 51%. For the same compound, in test [2], the Imax is 39%. On YAP1-TEAD4, this compound returned a concentration for half-maximal inhibition (IC50) of 1.1 µM. Further, the percent second protein-compound adduct in test [5] came out at 12%.
Take `COc1ccc(C2=NN(C(=O)CCl)C(c3nc4ccccc4[nH]3)C2)cc1` (stereo not given): the inhibition entry in the test listed under Homo sapiens [1], in the test listed under Homo sapiens [4] and in the test on S2 was “inactive” in each case. For the same compound, in test [2], the Imax was found to be 45%. Moreover, the 50% inhibitory concentration (IC50) on YAP1-TEAD4 is 5.8 µM. Besides, the percent protein-compound adduct formation in test [3] stood at 38%. Further, in test [5], the percent second protein-compound adduct came to 30%.
`COc1ccc(C(C(=O)NCCc2ccccc2)N(Cc2cccs2)C(=O)CCl)cc1` (stereo not given): the inhibition entry in the test listed under Homo sapiens [1], in the test filed under Homo sapiens [4] and with S2 was “inactive” in each case. In addition, the Imax in test [2] was found to be 42%. The compound also displayed a concentration for half-maximal inhibition (IC50) at YAP1-TEAD4 of 10.5 µM. The percent protein-compound adduct formation in test [3] amounted to 47%.
For the compound `O=C(CCl)N1N=C(c2ccccc2)CC1c1ccccc1` (stereo not given), the inhibition result in the test listed under Homo sapiens [1], in the test filed under Homo sapiens [4] and in the test on S2 was “inactive” in each case. Moreover, the Imax in test [2] came to 52%. The IC50 at YAP1-TEAD4 turned out to be 5.9 µM. Also, the percent protein-compound adduct formation in test [3] is 38%. In addition, the percent second protein-compound adduct in test [5] turned out to be 21%.
Take `Cc1ccc2c(c1)c1c3n2CCN(C(=O)CCl)C3CCC1` (stereo not given): the inhibition entry in the test filed under Homo sapiens [1] and with S2 was “inactive” each time. Further, the percent protein-compound adduct formation in test [6] is 30%; in test [3] it was 29%. For the same compound, the Imax in test [2] was determined as 50%. This compound gave an IC50 against YAP1-TEAD4 of 2 µM. The percent second protein-compound adduct in test [5] worked out at 30%.
Regarding `COc1ccc(C(C(=O)NC2CCCCCC2)N(Cc2ccccc2)C(=O)CCl)cc1` (stereo not given), the inhibition result in the test filed under Homo sapiens [1], in the test listed under Homo sapiens [4] and with S2 was “inactive” throughout. Moreover, the Imax in test [2] is 49%. The IC50 against YAP1-TEAD4 was found to be 7.4 µM. The percent protein-compound adduct formation in test [3] is 31%.
As for `O=C(CCl)N1CCN(S(=O)(=O)c2ccc(Cl)cc2[N+](=O)[O-])CC1`, the inhibition result in the test filed under Homo sapiens [1] and in the test with S2 was “inactive” each time. The percent protein-compound adduct formation in test [3] is 54%. For the same compound, the percent second protein-compound adduct in test [5] was 31%.
With `O=C(NCCc1ccccc1)C(c1cccs1)N(C(=O)CCl)c1ccc(Cl)cc1` (stereo not given), the inhibition result in the test filed under Homo sapiens [1], in the test filed under Homo sapiens [4] and in the test on S2 was “inactive” in each case. For the same compound, the Imax in test [2] is 40%. At YAP1-TEAD4, this compound had a 50% inhibitory concentration (IC50) of 4 µM. Further, in test [3], the percent protein-compound adduct formation came to 15%.
Consider `O=C(CCl)N1N=C2/C(=C/c3ccco3)CCCC2C1c1ccco1` (stereo not given), for which the inhibition result in the test listed under Homo sapiens [1], in the test filed under Homo sapiens [4] and in the test on S2 was “inactive” throughout. Also, the Imax in test [2] is 67%. On YAP1-TEAD4, this compound came in with a half-maximal inhibitory concentration (IC50) of 7.8 µM. Moreover, the percent protein-compound adduct formation in test [3] came to 32%. In test [5], the percent second protein-compound adduct was found to be 10%.
With `Cc1ccc(S(=O)(=O)N2CCN(C(=O)CCl)C2c2ccccc2)cc1` (stereo not given), the inhibition result in the test listed under Homo sapiens [1] and with S2 was “inactive” throughout. Moreover, in test [2], the Imax is 50%. Also, at YAP1-TEAD4, the IC50 was under 1 µM. Besides, in test [3], the percent protein-compound adduct formation was 52%. The percent second protein-compound adduct in test [5] was 23%.
Turning to `Cc1ccc(S(=O)(=O)N2CCN(C(=O)CCl)C2)cc1`, the inhibition entry in the test filed under Homo sapiens [1] and with S2 was “inactive” in each case. For the same compound, the Imax in test [2] is 49%. The same compound yielded an IC50 against YAP1-TEAD4 of 1.9 µM. For the same compound, in test [3], the percent protein-compound adduct formation was determined as 75%. For the same compound, the percent second protein-compound adduct in test [5] was found to be 25%.
On to `O=C(CCl)N1N=C(c2ccc(Br)cc2)CC1c1ccc(F)cc1` (stereo not given), for which the inhibition entry in the test listed under Homo sapiens [1], in the test listed under Homo sapiens [4] and in the test with S2 was “inactive” throughout. Further, the Imax in test [2] stood at 41%. The same compound yielded a half-maximal inhibitory concentration (IC50) at YAP1-TEAD4 of 1.5 µM. The percent protein-compound adduct formation in test [3] was determined as 27%.
In the case of `COc1ccc(C2=NN(C(=O)CCl)C(c3cccc(OC)c3OC)C2)cc1` (stereo not given), the inhibition result in the test filed under Homo sapiens [1], in the test listed under Homo sapiens [4] and in the test with S2 was “inactive” each time. In test [2], the Imax was 39%. In addition, 1.1 µM corresponded to half-maximal inhibition against YAP1-TEAD4 (IC50). Also, the percent protein-compound adduct formation in test [3] was determined as 42%.
